Screening results deposited in PubChem BioAssay by several laboratories.
Sampled rows, rich in hits. Any-hit rate of the full collection: about 3.7%.
GRIN3A LBD mod: modulates the human NR3A ligand-binding domain; 340,000 compounds, 2.5% hits; AID 1259313; NR3A LBD differential scanning fluorimetry, Tm shift; 0% = protein alone, 100% = glycine-bound protein; Tm shift relative to glycine control, % at 25 µM;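 active means melting temperature shift of at least 10% of the positive control shift, at one fixed dose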
aDG glyco up: alpha-DG glycosylation activation; Pro5-aDG cells, alpha-DG glycosylation AlphaScreen (IIH6); 0% Pro5, 100% B10-LARGE cell signal; activation, % at 10 µM; AID 624168; 360,000 compounds, 0.22% hits;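 active means activation of at least 8% versus controls, or a plate z-score of at least 8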;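 further: Pro5 are CHO cells carrying HIG-tagged alpha-DG that lacks glycosylation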
procasp3 activ: activators of human procaspase-3. P42574. recombinant procaspase-3 D3A, Ac-DEVD-pNA absorbance 405 nm. activation, % at 8.5 µM. 330,000 compounds, 0.11% hits. AID 463141;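 active means activation above the mean of all tested compounds plus 3 SD, cut at about 21% in these data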;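 further: 0% = DMSO alone and 100% = DMSO wells spiked with extra 5 µM PC-3 D3A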
Target sequence (P42574 whole entry D9A/D28A/D175A): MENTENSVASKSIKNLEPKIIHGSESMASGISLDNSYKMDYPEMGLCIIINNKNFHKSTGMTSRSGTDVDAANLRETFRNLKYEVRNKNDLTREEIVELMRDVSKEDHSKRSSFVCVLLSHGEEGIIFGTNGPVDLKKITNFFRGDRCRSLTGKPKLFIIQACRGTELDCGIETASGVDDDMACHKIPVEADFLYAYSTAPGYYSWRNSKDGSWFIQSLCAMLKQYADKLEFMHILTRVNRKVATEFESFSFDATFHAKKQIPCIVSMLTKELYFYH
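Assay system – Procaspase-3 D3A mutant · Benchmarks – DMSO low control, extra-enzyme high control · Technique – 405 nm absorbance of p-nitroaniline, reads at 0 and 120 min · Doses – 8.5 µM nominal · Measure – % activation between DMSO and enzyme-spiked controls · Also added – Ac-DEVD-pNA chromogenic peptide substrate · Schedule – 1 h compound preincubation, 2 h substrate hydrolysis at 25 °C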
MPTP block: inhibitors of mitochondrial permeability transition pore; inhibition, % at 10 µM; 360,000 compounds, 1.4% hits; AID 602449; isolated mouse mitochondria, Ca2+ swelling absorbance, 30 min;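 active means inhibition of 50% or more, scaled per plate between neutral and stimulator controls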;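 further: 0% = DMSO wells given calcium and 100% = 1 mM EGTA wells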
procasp7 counter: activates human procaspase-7, counter-screen for procaspase-3 activators. P55210. recombinant procaspase-7, Ac-DEVD-pNA absorbance 405 nm; D23A/D198A/D206A triple mutant, cannot self-cleave; scale: DMSO 0, 5 µM enzyme 100. activation, % at 8.5 µM. 330,000 compounds, 0.093% hits;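 active means percent activation above the screen-wide mean plus 3 SD, cut at about 25% in these data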
Target sequence (P55210 whole entry D23A/D198A/D206A): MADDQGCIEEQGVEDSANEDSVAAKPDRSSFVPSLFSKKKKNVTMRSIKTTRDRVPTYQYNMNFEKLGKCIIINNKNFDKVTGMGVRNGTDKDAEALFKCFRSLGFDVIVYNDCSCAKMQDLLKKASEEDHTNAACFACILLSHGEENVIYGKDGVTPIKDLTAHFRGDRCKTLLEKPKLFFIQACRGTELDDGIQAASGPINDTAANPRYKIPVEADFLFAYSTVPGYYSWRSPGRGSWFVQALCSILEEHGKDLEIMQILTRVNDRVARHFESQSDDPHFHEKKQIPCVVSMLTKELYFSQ
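Material: Procaspase-7 triple mutant (PC-7 D3A) | Quantity: 2 µM procaspase-7 mutant as dispensed | Reagent: DEVD-pNA substrate | Times: 1 h preincubation, 2 h reaction | Technique: 405 nm absorbance of p-nitroaniline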
MPTP counter: mitochondrial membrane potential, counter-screen; shares compounds with MPTP block; isolated mitochondria, Rhodamine 123 fluorescence; inhibition, % at 10 µM; 5,000 compounds, 78% hits; AID 624504; in the data active means inhibition above about 22%;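 further: 0% = DMSO vehicle and 100% = positive control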
MPTP swell DR: dose response confirmation of mitochondrial permeability transition pore inhibitors; shares compounds with MPTP block; isolated mitochondria swelling, absorbance; IC50, µM; 780 compounds, 58% hits; AID 651561; in the data active means IC50 below about 20 µM
MPTP counter DR: counter-screen for mitochondrial permeability transition pore inhibitors, dose response; shares compounds with MPTP block; isolated mitochondria counterscreen, fluorescence read-out; IC50, µM; 780 compounds, 49% hits; AID 651564; in the data active means IC50 below about 80 µM
An asterisk follows results filed as active; i = inactive; . = not tested or not shown.

SMILES | GRIN3A LBD mod | aDG glyco up | procasp3 activ | MPTP block | procasp7 counter | MPTP counter | others
O=C(CSC1=NCCS1)Nc1ccnc2ccccc12 | -2 | 3 | -9 | 68* | -2 | 74*
N#C/C(=C/c1ccc(Sc2nc3ccccc3[nH]2)o1)c1ccccc1F | -1 | 0 | -14 | 96* | -14 | 83*
Cc1cc(NC(=S)Nc2ccc(C)c(Cl)c2)n[nH]1 | -6 | 0 | -21 | -1 | -10 | .
N=C1S/C(=C\c2cccc3ccccc23)C(=O)N1c1ccc(F)cc1 | 11* | 0 | -2 | 94* | -3 | 20*
Cc1ccc(Cn2c(=N)n(CC(O)c3ccco3)c3ccccc32)cc1 (configuration not stated) | 1 | 0 | 6 | 70* | 4 | 43*
Cc1ccc(-c2cc(C(=O)Nc3cccnc3)[nH]n2)c(O)c1C | 28* | 0 | 0 | 62* | 3 | 71*
CC(=O)Nc1ccc(S(=O)(=O)Nc2ccc(Cc3ccncc3)cc2)cc1 | 1 | 0 | 0 | 0 | 7 | .
O=[N+]([O-])c1cc2c(c([N+](=O)[O-])c1)Nc1ccccc1O2 | . | 0 | . | 55* | . | 61*
O=C(O)c1ccccc1C(=O)OC1CCCC2CCCC21 (configuration not stated) | -3 | 0 | . | -1 | . | .
CC1CCCCC1NC(=S)Nc1ccc(Cl)cc1Cl (configuration not stated) | -2 | 0 | -3 | 93* | 0 | 87*
COC(=O)c1ccc2nc(Nc3nc4ccc(F)cc4s3)sc2c1 | 12* | 0 | -12 | 89* | 25 | 72*
O=[N+]([O-])c1ccc(O)c(C2CCCCC2)c1 | 3 | 0 | . | 88* | . | 102*
COc1ccccc1C1CC(=O)Oc2ccc(C(C)(C)C)cc21 (configuration not stated) | -2 | 0 | -9 | 0 | -2 | .
COc1ccc(-c2nc(-c3ccccc3)nc(N3CCN(C)CC3)c2C#N)cc1 | -2 | 0 | 13 | -3 | 10 | .
O=C(Nc1cccc(Cl)c1)Nc1ccc2c(c1)C(=O)OC2 | 31* | 0 | 0 | 80* | 6 | 85*
Cc1sc(NC(=O)c2ccco2)c(C(c2ccc(F)cc2)N2CCN(C)CC2)c1C (configuration not stated) | -1 | 0 | 4 | 82* | 2 | -23
Cc1cccc2sc(N(CCCN(C)C)C(=O)c3ccc(C(=O)c4ccccc4)cc3)nc12 | 1 | 1 | -4 | 84* | -1 | -6 | MPTP swell DR=11*;MPTP counter DR=64*
CC(=O)N1CCN(C(=O)c2ccc(NS(=O)(=O)c3cc(C)ccc3C)cc2)CC1 | -3 | 0 | 12 | -1 | 3 | .
CN(C)c1ccc(C=c2c3ccccc3n3c2cc(-c2ccccc2)[n+]3C)cc1 | -11 | 0 | . | 58* | . | 75*
Cc1ccc(S(=O)(=O)N2CCCCC2)cc1C(=O)NCCN1CCOCC1 | 0 | 0 | 10 | -2 | -4 | .
Cc1noc(C)c1S(=O)(=O)NC(=O)C1(C)CCN1C(=O)c1ccc(C2CCCCC2)cc1 (configuration not stated) | . | 0 | . | 0 | . | .
Cc1ccc(NS(=O)(=O)c2ccc(C(=O)Nc3nncs3)cc2)cc1 | -1 | 1 | 5 | -1 | 0 | .
CC(C)N(C(=O)NC(=O)Nc1ccc(S(=O)(=O)N2CCCC2)cc1)S(C)(=O)=O | -2 | 0 | -2 | 0 | 5 | .
CC(C)N(C(=O)[C@H]1C[C@H](CC(=O)NCCN2CCOCC2)C(=O)N2CCc3c([nH]c4cc(-c5ccco5)ccc34)[C@]12C)C(C)C | -1 | 0 | -2 | -1 | 6 | .
CCN(Cc1ccccc1)S(=O)(=O)c1ccc(C(=O)N(CCCN(C)C)c2nc3cc(OC)ccc3s2)cc1 | -3 | 0 | 14 | 65* | 3 | -12 | MPTP swell DR=i;MPTP counter DR=30*
SMILES | GRIN3A LBD mod | aDG glyco up | procasp3 activ | MPTP block | procasp7 counter | MPTP counter | others
O=C(O)COc1ccccc1/C=C1\SC(=S)N(NC(=O)c2ccccc2O)C1=O | -2 | 0 | -5 | -2 | -6 | .
CCCCNC(=S)Nc1ccc(SC(F)F)cc1 | 0 | 0 | -1 | 98* | -7 | 73*
CNC(=O)c1cc(S(=O)(=O)NC2CCCCCC2)ccc1C | -1 | 0 | . | 0 | . | .
COc1cccc(-c2cc(C(=O)Nc3cccnc3Cl)no2)c1 | 0 | 0 | -7 | -1 | 11 | .
CCN(CC)C(=O)C1=C(C)N(CCCOC)C(=O)C(CC(=O)NC2CCCCC2)C1 (configuration not stated) | . | 0 | . | 0 | . | .
CCc1c(C2(O)CCCCC2)[nH]c2cc(C(F)(F)F)ccc12 | -4 | 1 | -3 | 82* | -5 | 86*
COc1ccc(NC(=O)CSc2nc3ccsc3c(=O)n2CCC(=O)O)cc1 | . | 0 | . | -1 | . | .
CNc1nc(-c2ccc([N+](=O)[O-])cc2)cs1 | 0 | 0 | -7 | -4 | 8 | .
Cc1nc2ccc(NC(=O)c3cnc(Cl)c(Cl)c3)cc2s1 | -3 | 0 | -6 | 2 | -10 | .
O=C(Nc1nc2ccccc2s1)C1CCN(S(=O)(=O)c2cc([N+](=O)[O-])ccc2Cl)CC1 | 4 | 1 | 2 | 95* | 5 | 77*
Cc1csc2ncnc(N3CCN(C(=S)Nc4ccc(C(F)(F)F)cc4)CC3)c12 | 15* | 0 | -4 | 91* | -5 | 94*
O=C(NNc1nc2ccc(F)cc2s1)c1cccc(F)c1 | -11 | -1 | -10 | 92* | -3 | 76*
Cc1ncc([N+](=O)[O-])n1CCOC(=O)Nc1ccc([N+](=O)[O-])cc1 | -2 | 0 | -5 | 77* | 7 | 71*
C#CCOCCOCCOCCNc1nc(N2CCN(C(=O)[C@H](CCCCN)n3cc(CN)nn3)CC2)nc(N2CCN(C(=O)[C@H](CCCCN)n3cc([C@@H](N)[C@H](C)CC)nn3)CC2)n1 | 1 | 0 | 0 | 88* | 2 | -14 | MPTP swell DR=6.4*;MPTP counter DR=65*
COC(=O)c1cc(NC(=S)NCc2ccc(Cl)cc2)cc(C(=O)OC)c1 | 25* | 0 | 3 | 98* | 10 | 79*
Cc1nc2ccccc2cc1C(=O)N/N=C/c1ccco1 | 5 | 0 | 6 | 0 | -2 | .
O=C(/C=C/c1ccccc1)CCN1CCCCC1 | 0 | 0 | . | -3 | . | .
OC1CC2CCC(C1)N2CCCN1c2ccccc2Sc2ccc(Cl)cc21 (configuration not stated) | -1 | 0 | . | 76* | . | -17 | MPTP swell DR=4*;MPTP counter DR=74*
